Source: ChEMBL document CHEMBL3585269, “Simple structural modifications confer cytotoxicity to allobetulin” (Bioorg Med Chem, 2015)

Tested on: not listed separately
Assay: Cytotoxicity against human 518A2 cells by SRB assay
Type: functional, cell-based
Conditions: Homo sapiens, 518A2; read-out: EC50
Method in brief: (§1)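 Photometric sulforhodamine B (SRB) read-out after 96 h of compound treatment. EC50 values are averaged from three independent experiments, each run in triplicate, and reported with a 95% confidence interval. The assay has an upper cut-off.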

Row | Structure (SMILES) | EC50 [µM]
1 | C=C(C)[C@@H]1CC[C@]2(C)[C@H](CC[C@@H]3[C@H]4[C@H]5OC[C@@]4(CCC5(C)C)CC[C@]32C)[C@@]1(C)CCC(=O)OCC | > 30
2 | C=C(C)[C@@H]1CC[C@]2(C)[C@H](CC[C@@H]3[C@H]4[C@H]5OC[C@@]4(CCC5(C)C)CC[C@]32C)[C@@]1(C)CCC(=O)OCCC | > 30
3 | C=CCOC(=O)CC[C@]1(C)[C@H]2CC[C@@H]3[C@H]4[C@H]5OC[C@@]4(CCC5(C)C)CC[C@@]3(C)[C@]2(C)CC[C@H]1C(=C)C | > 30
4 | C#CCOC(=O)CC[C@]1(C)[C@H]2CC[C@@H]3[C@H]4[C@H]5OC[C@@]4(CCC5(C)C)CC[C@@]3(C)[C@]2(C)CC[C@H]1C(=C)C | > 30
5 | C=C(C)[C@@H]1CC[C@]2(C)[C@H](CC[C@@H]3[C@H]4[C@H]5OC[C@@]4(CCC5(C)C)CC[C@]32C)[C@@]1(C)CCC(=O)OCCCC | > 30
6 | COC(=O)C[C@]1(C)[C@H]2CC[C@@H]3[C@H]4[C@H]5OC[C@@]4(CCC5(C)C)CC[C@@]3(C)[C@]2(C)CC[C@H]1C(C)(C)C(=O)OC | 29.4

Tested on: HT-29
Assay: Cytotoxicity against human HT-29 cells by SRB assay
Type: functional, cell-based
Conditions: Homo sapiens, HT-29; read-out: EC50
Method in brief: as §1

Row | Structure (SMILES) | EC50 [µM]
7 | C=C(C)[C@@H]1CC[C@]2(C)[C@H](CC[C@@H]3[C@H]4[C@H]5OC[C@@]4(CCC5(C)C)CC[C@]32C)[C@@]1(C)CCC(=O)OCC | > 30
8 | C=C(C)[C@@H]1CC[C@]2(C)[C@H](CC[C@@H]3[C@H]4[C@H]5OC[C@@]4(CCC5(C)C)CC[C@]32C)[C@@]1(C)CCC(=O)OCCC | > 30
9 | C=CCOC(=O)CC[C@]1(C)[C@H]2CC[C@@H]3[C@H]4[C@H]5OC[C@@]4(CCC5(C)C)CC[C@@]3(C)[C@]2(C)CC[C@H]1C(=C)C | > 30
10 | C#CCOC(=O)CC[C@]1(C)[C@H]2CC[C@@H]3[C@H]4[C@H]5OC[C@@]4(CCC5(C)C)CC[C@@]3(C)[C@]2(C)CC[C@H]1C(=C)C | > 30
11 | C=C(C)[C@@H]1CC[C@]2(C)[C@H](CC[C@@H]3[C@H]4[C@H]5OC[C@@]4(CCC5(C)C)CC[C@]32C)[C@@]1(C)CCC(=O)OCCCC | > 30
12 | COC(=O)C[C@]1(C)[C@H]2CC[C@@H]3[C@H]4[C@H]5OC[C@@]4(CCC5(C)C)CC[C@@]3(C)[C@]2(C)CC[C@H]1C(C)(C)C(=O)OC | 17.5

Tested on: MCF7
Assay: Cytotoxicity against human MCF7 cells by SRB assay
Type: functional, cell-based
Conditions: Homo sapiens, MCF7; read-out: EC50
Method in brief: as §1

Row | Structure (SMILES) | EC50 [µM]
13 | C=C(C)[C@@H]1CC[C@]2(C)[C@H](CC[C@@H]3[C@H]4[C@H]5OC[C@@]4(CCC5(C)C)CC[C@]32C)[C@@]1(C)CCC(=O)OCC | > 30
14 | C=C(C)[C@@H]1CC[C@]2(C)[C@H](CC[C@@H]3[C@H]4[C@H]5OC[C@@]4(CCC5(C)C)CC[C@]32C)[C@@]1(C)CCC(=O)OCCC | > 30
15 | C=CCOC(=O)CC[C@]1(C)[C@H]2CC[C@@H]3[C@H]4[C@H]5OC[C@@]4(CCC5(C)C)CC[C@@]3(C)[C@]2(C)CC[C@H]1C(=C)C | > 30
16 | C#CCOC(=O)CC[C@]1(C)[C@H]2CC[C@@H]3[C@H]4[C@H]5OC[C@@]4(CCC5(C)C)CC[C@@]3(C)[C@]2(C)CC[C@H]1C(=C)C | > 30
17 | C=C(C)[C@@H]1CC[C@]2(C)[C@H](CC[C@@H]3[C@H]4[C@H]5OC[C@@]4(CCC5(C)C)CC[C@]32C)[C@@]1(C)CCC(=O)OCCCC | > 30
18 | COC(=O)C[C@]1(C)[C@H]2CC[C@@H]3[C@H]4[C@H]5OC[C@@]4(CCC5(C)C)CC[C@@]3(C)[C@]2(C)CC[C@H]1C(C)(C)C(=O)OC | 29.4

Tested on: A549
Assay: Cytotoxicity against human A549 cells by SRB assay
Type: functional, cell-based
Conditions: Homo sapiens, A549; read-out: EC50
Method in brief: as §1

Row | Structure (SMILES) | EC50 [µM]
19 | C=C(C)[C@@H]1CC[C@]2(C)[C@H](CC[C@@H]3[C@H]4[C@H]5OC[C@@]4(CCC5(C)C)CC[C@]32C)[C@@]1(C)CCC(=O)OCC | > 30
20 | C=C(C)[C@@H]1CC[C@]2(C)[C@H](CC[C@@H]3[C@H]4[C@H]5OC[C@@]4(CCC5(C)C)CC[C@]32C)[C@@]1(C)CCC(=O)OCCC | > 30
21 | C=CCOC(=O)CC[C@]1(C)[C@H]2CC[C@@H]3[C@H]4[C@H]5OC[C@@]4(CCC5(C)C)CC[C@@]3(C)[C@]2(C)CC[C@H]1C(=C)C | > 30
22 | C#CCOC(=O)CC[C@]1(C)[C@H]2CC[C@@H]3[C@H]4[C@H]5OC[C@@]4(CCC5(C)C)CC[C@@]3(C)[C@]2(C)CC[C@H]1C(=C)C | > 30
23 | C=C(C)[C@@H]1CC[C@]2(C)[C@H](CC[C@@H]3[C@H]4[C@H]5OC[C@@]4(CCC5(C)C)CC[C@]32C)[C@@]1(C)CCC(=O)OCCCC | > 30
24 | COC(=O)C[C@]1(C)[C@H]2CC[C@@H]3[C@H]4[C@H]5OC[C@@]4(CCC5(C)C)CC[C@@]3(C)[C@]2(C)CC[C@H]1C(C)(C)C(=O)OC | > 30

Tested on: 8505C
Assay: Cytotoxicity against human 8505C cells by SRB assay
Type: functional, cell-based
Conditions: Homo sapiens, 8505C; read-out: EC50
Method in brief: as §1

Row | Structure (SMILES) | EC50 [µM]
25 | C=C(C)[C@@H]1CC[C@]2(C)[C@H](CC[C@@H]3[C@H]4[C@H]5OC[C@@]4(CCC5(C)C)CC[C@]32C)[C@@]1(C)CCC(=O)OCC | > 30
26 | C=C(C)[C@@H]1CC[C@]2(C)[C@H](CC[C@@H]3[C@H]4[C@H]5OC[C@@]4(CCC5(C)C)CC[C@]32C)[C@@]1(C)CCC(=O)OCCC | > 30
27 | C=CCOC(=O)CC[C@]1(C)[C@H]2CC[C@@H]3[C@H]4[C@H]5OC[C@@]4(CCC5(C)C)CC[C@@]3(C)[C@]2(C)CC[C@H]1C(=C)C | > 30
28 | C#CCOC(=O)CC[C@]1(C)[C@H]2CC[C@@H]3[C@H]4[C@H]5OC[C@@]4(CCC5(C)C)CC[C@@]3(C)[C@]2(C)CC[C@H]1C(=C)C | > 30
29 | C=C(C)[C@@H]1CC[C@]2(C)[C@H](CC[C@@H]3[C@H]4[C@H]5OC[C@@]4(CCC5(C)C)CC[C@]32C)[C@@]1(C)CCC(=O)OCCCC | > 30
30 | COC(=O)C[C@]1(C)[C@H]2CC[C@@H]3[C@H]4[C@H]5OC[C@@]4(CCC5(C)C)CC[C@@]3(C)[C@]2(C)CC[C@H]1C(C)(C)C(=O)OC | 27.1

Tested on: A2780
Assay: Cytotoxicity against human A2780 cells by SRB assay
Type: functional, cell-based
Conditions: Homo sapiens, A2780; read-out: EC50
Method in brief: as §1

Row | Structure (SMILES) | EC50 [µM]
31 | C=C(C)[C@@H]1CC[C@]2(C)[C@H](CC[C@@H]3[C@H]4[C@H]5OC[C@@]4(CCC5(C)C)CC[C@]32C)[C@@]1(C)CCC(=O)OCC | > 30
32 | C=C(C)[C@@H]1CC[C@]2(C)[C@H](CC[C@@H]3[C@H]4[C@H]5OC[C@@]4(CCC5(C)C)CC[C@]32C)[C@@]1(C)CCC(=O)OCCC | > 30
33 | C=CCOC(=O)CC[C@]1(C)[C@H]2CC[C@@H]3[C@H]4[C@H]5OC[C@@]4(CCC5(C)C)CC[C@@]3(C)[C@]2(C)CC[C@H]1C(=C)C | > 30
34 | C#CCOC(=O)CC[C@]1(C)[C@H]2CC[C@@H]3[C@H]4[C@H]5OC[C@@]4(CCC5(C)C)CC[C@@]3(C)[C@]2(C)CC[C@H]1C(=C)C | > 30
35 | C=C(C)[C@@H]1CC[C@]2(C)[C@H](CC[C@@H]3[C@H]4[C@H]5OC[C@@]4(CCC5(C)C)CC[C@]32C)[C@@]1(C)CCC(=O)OCCCC | > 30
36 | COC(=O)C[C@]1(C)[C@H]2CC[C@@H]3[C@H]4[C@H]5OC[C@@]4(CCC5(C)C)CC[C@@]3(C)[C@]2(C)CC[C@H]1C(C)(C)C(=O)OC | 18.1
